Measured values taken from ChEMBL document CHEMBL4184332, “Discovery of Novel Nonsteroidal Anti-Inflammatory Drugs and Carbonic Anhydrase Inhibitors Hybrids (NSAIDs-CAIs) for the Management of Rheumatoid Arthritis” (J Med Chem, 2018).
Activity calls are given as the source filed them.

What was measured:
[1] = system: Rattus norvegicus; assay: Antiarthritic activity in CFA-induced Sprague-Dawley rat rheumatoid arthritis model assessed as increase in tolerated weight on ipsilateral paw at 10 mg/kg, po measured up to 75 mins by paw pressure test; assay type: functional, organism-based
How it was run: (§1)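 Rats: Sprague Dawley, 200-250 g, given 50 μl CFA intra-articularly into the tibiotarsal joint; controls got saline. On day 14, compounds in 1% CMC were given orally. An analgesimeter applied increasing pressure to the dorsal hind paw with a blunt conical probe until vocalization or withdrawal, read in grams, cut-off 120 g. Rats below 40 g or above 75 g before dosing were excluded. Values are mean (S.E.M.) of 8 rats from 2 experiments.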

[2] = target: Carbonic anhydrase 4 (Homo sapiens, UniProt P22748); assay: Inhibition of recombinant human carbonic anhydrase-4 incubated for 15 mins by stopped-flow CO2 hydrase assay
[3] = system: Rattus norvegicus; assay: Antiarthritic activity in CFA-induced Sprague-Dawley rat rheumatoid arthritis model assessed as tolerated weight on ipsilateral paw at 0.1 mg/kg, po measured at 15 mins by paw pressure test (reference value: 43.5 +/- 0.5 g); assay type: functional; how it was run: as §1
[4] = system: Rattus norvegicus; assay: Antiarthritic activity in CFA-induced Sprague-Dawley rat rheumatoid arthritis model assessed as tolerated weight on ipsilateral paw at 1 mg/kg, po measured at 30 mins by paw pressure test (reference value: 43.5 +/- 0.5 g); assay type: functional; how it was run: as §1
[5] = system: Rattus norvegicus; assay: Antiarthritic activity in CFA-induced Sprague-Dawley rat rheumatoid arthritis model assessed as difference between weight burden on contralateral and ipsilateral paw at 1 mg/kg, po measured at 30 mins by incapacitance test (reference value: 54.2 +/- 5.1 g); assay type: functional
[6] = system: Rattus norvegicus; assay: Antiarthritic activity in CFA-induced Sprague-Dawley rat rheumatoid arthritis model assessed as difference between weight burden on contralateral and ipsilateral paw at 10 mg/kg, po measured at 30 mins by incapacitance test (reference value: 54.2 +/- 5.1 g); assay type: functional
[7] = system: Rattus norvegicus; assay: Antiarthritic activity in CFA-induced Sprague-Dawley rat rheumatoid arthritis model assessed as tolerated weight on ipsilateral paw at 10 mg/kg, po measured at 30 mins by paw pressure test (reference value: 43.5 +/- 0.5 g); assay type: functional; how it was run: as §1
[8] = target: T1, Carbonic anhydrase 2 (Homo sapiens, UniProt P00918); assay: Inhibition of recombinant human carbonic anhydrase-2 incubated for 15 mins by stopped-flow CO2 hydrase assay
[9] = target: Carbonic anhydrase 9 (Homo sapiens, UniProt Q16790); assay: Inhibition of recombinant human carbonic anhydrase-9 catalytic domain incubated for 15 mins by stopped-flow CO2 hydrase assay
[10] = species: Rattus norvegicus; assay: Change in pain threshold of contralateral paw of CFA-induced Sprague-Dawley rat rheumatoid arthritis model by paw pressure test; assay type: organism-based; conditions: in vivo; how it was run: as §1
[11] = target: Carbonic anhydrase 12 (Homo sapiens, UniProt O43570); assay: Inhibition of recombinant human carbonic anhydrase-12 incubated for 15 mins by stopped-flow CO2 hydrase assay
[12] = target: Carbonic anhydrase 1 (Homo sapiens, UniProt P00915); assay: Inhibition of recombinant human carbonic anhydrase-1 incubated for 15 mins by stopped-flow CO2 hydrase assay
[13] = system: Rattus norvegicus; assay: Antiarthritic activity in CFA-induced Sprague-Dawley rat rheumatoid arthritis model assessed as decrease in difference between weight burden on contralateral and ipsilateral paw at 0.1 mg/kg, po measured up to 45 mins by incapacitance test; assay type: functional, organism-based
[14] = system: Rattus norvegicus; assay: Antiarthritic activity in CFA-induced Sprague-Dawley rat rheumatoid arthritis model assessed as increase in tolerated weight on ipsilateral paw at 1 mg/kg, po measured at 60 mins by paw pressure test; assay type: functional, organism-based; how it was run: as §1
[15] = system: Rattus norvegicus; assay: Antiarthritic activity in CFA-induced Sprague-Dawley rat rheumatoid arthritis model assessed as increase in tolerated weight on ipsilateral paw at 0.1 mg/kg, po measured up to 45 mins by paw pressure test; assay type: functional, organism-based; how it was run: as §1
[16] = system: Rattus norvegicus; assay: Antiarthritic activity in CFA-induced Sprague-Dawley rat rheumatoid arthritis model assessed as difference between weight burden on contralateral and ipsilateral paw at 0.1 mg/kg, po measured at 15 to 30 mins by incapacitance test (reference value: 54.2 +/- 5.1 g); assay type: functional
[17] = system: Rattus norvegicus; assay: Antiarthritic activity in CFA-induced Sprague-Dawley rat rheumatoid arthritis model assessed as decrease in difference between weight burden on contralateral and ipsilateral paw at 5.8 mg/kg, po measured up to 75 mins by incapacitance test; assay type: functional, organism-based
[18] = system: Rattus norvegicus; assay: Antiarthritic activity in CFA-induced Sprague-Dawley rat rheumatoid arthritis model assessed as increase in tolerated weight on ipsilateral paw at 5.8 mg/kg, po measured at 15 mins by paw pressure test; assay type: functional, organism-based; how it was run: as §1
[19] = system: Rattus norvegicus; assay: Antiarthritic activity in CFA-induced Sprague-Dawley rat rheumatoid arthritis model assessed as difference between weight burden on contralateral and ipsilateral paw at 10 mg/kg, po measured at 15 to 30 mins by incapacitance test (reference value: 54.2 +/- 5.1 g); assay type: functional
[20] = system: Rattus norvegicus; assay: Antiarthritic activity in CFA-induced Sprague-Dawley rat rheumatoid arthritis model assessed as difference between weight burden on contralateral and ipsilateral paw at 1 mg/kg, po measured at 15 to 30 mins by incapacitance test (reference value: 54.2 +/- 5.1 g); assay type: functional
[21] = system: Rattus norvegicus; assay: Antiarthritic activity in CFA-induced Sprague-Dawley rat rheumatoid arthritis model assessed as tolerated weight on ipsilateral paw at 1 mg/kg, po measured up to 30 mins by paw pressure test (reference value: 43.5 +/- 0.5 g); assay type: functional; how it was run: as §1
[22] = system: Rattus norvegicus; assay: Antiarthritic activity in CFA-induced Sprague-Dawley rat rheumatoid arthritis model assessed as tolerated weight on ipsilateral paw at 10 mg/kg, po measured at 15 mins by paw pressure test (reference value: 43.5 +/- 0.5 g); assay type: functional; how it was run: as §1
[23] = system: Rattus norvegicus; assay: Antiarthritic activity in po dosed CFA-induced Sprague-Dawley rat rheumatoid arthritis model assessed as increase in tolerated weight on ipsilateral paw measured up to 60 mins by paw pressure test; assay type: functional, organism-based; how it was run: as §1
[24] = system: Rattus norvegicus; assay: Antiarthritic activity in CFA-induced Sprague-Dawley rat rheumatoid arthritis model assessed as tolerated weight on ipsilateral paw at 1 mg/kg, po measured at 15 mins by paw pressure test (reference value: 43.5 +/- 0.5 g); assay type: functional; how it was run: as §1
[25] = system: Rattus norvegicus; assay: Antiarthritic activity in CFA-induced Sprague-Dawley rat rheumatoid arthritis model assessed as decrease in difference between weight burden on contralateral and ipsilateral paw at 0.1 mg/kg, po measured up to 75 mins by incapacitance test; assay type: functional, organism-based
[26] = system: Rattus norvegicus; assay: Antiarthritic activity in po dosed CFA-induced Sprague-Dawley rat rheumatoid arthritis model assessed as decrease in difference between weight burden on contralateral and ipsilateral paw measured up to 60 mins by incapacitance test; assay type: functional, organism-based
[27] = system: Rattus norvegicus; assay: Antiarthritic activity in CFA-induced Sprague-Dawley rat rheumatoid arthritis model assessed as increase in tolerated weight on ipsilateral paw at 1 mg/kg, po measured up to 60 mins by paw pressure test; assay type: functional, organism-based; how it was run: as §1
[28] = system: Rattus norvegicus; assay: Antiarthritic activity in CFA-induced Sprague-Dawley rat rheumatoid arthritis model assessed as tolerated weight on ipsilateral paw at 10 mg/kg, po measured up to 30 mins by paw pressure test (reference value: 43.5 +/- 0.5 g); assay type: functional; how it was run: as §1
[29] = target: T1, Carbonic anhydrase 2; assay: Potency index, ratio of acetazolamide Ki to test compound Ki for recombinant human carbonic anhydrase-2
How it was run: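 Recombinant human CA, made in house, in a stopped-flow CO₂ hydration assay. Conditions: 20 mM Hepes pH 7.5, 20 mM Na₂SO₄, 0.2 mM phenol red read at 557 nm, CO₂ 1.7-17 mM. Enzyme and inhibitor were preincubated 15 min at room temperature. Initial rates were corrected for the uncatalyzed rate. Ki came from nonlinear least squares, mean of three measurements. The ratio uses the acetazolamide Ki.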

[30] = system: Rattus norvegicus; assay: Antiarthritic activity in CFA-induced Sprague-Dawley rat rheumatoid arthritis model assessed as decrease in difference between weight burden on contralateral and ipsilateral paw at 10 mg/kg, po measured up to 75 mins by incapacitance test; assay type: functional, organism-based
[31] = system: Rattus norvegicus; assay: Antiarthritic activity in CFA-induced Sprague-Dawley rat rheumatoid arthritis model assessed as tolerated weight on ipsilateral paw at 0.1 mg/kg, po measured up to 30 mins by paw pressure test (reference value: 43.5 +/- 0.5 g); assay type: functional; how it was run: as §1
[32] = system: Rattus norvegicus; assay: Antiarthritic activity in CFA-induced Sprague-Dawley rat rheumatoid arthritis model assessed as increase in tolerated weight on ipsilateral paw at 10 mg/kg, po measured at 15 mins by paw pressure test; assay type: functional, organism-based; how it was run: as §1

Carbonic anhydrase 4, sequence (P22748 whole entry): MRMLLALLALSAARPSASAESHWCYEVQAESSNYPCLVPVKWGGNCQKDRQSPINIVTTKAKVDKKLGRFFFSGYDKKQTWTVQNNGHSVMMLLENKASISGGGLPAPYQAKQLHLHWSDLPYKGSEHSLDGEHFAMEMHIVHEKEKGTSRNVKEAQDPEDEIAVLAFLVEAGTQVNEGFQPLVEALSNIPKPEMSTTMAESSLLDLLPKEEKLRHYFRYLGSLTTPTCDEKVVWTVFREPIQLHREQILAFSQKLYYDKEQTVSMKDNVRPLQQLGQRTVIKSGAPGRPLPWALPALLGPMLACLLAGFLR
Carbonic anhydrase 1, sequence (P00915 whole entry): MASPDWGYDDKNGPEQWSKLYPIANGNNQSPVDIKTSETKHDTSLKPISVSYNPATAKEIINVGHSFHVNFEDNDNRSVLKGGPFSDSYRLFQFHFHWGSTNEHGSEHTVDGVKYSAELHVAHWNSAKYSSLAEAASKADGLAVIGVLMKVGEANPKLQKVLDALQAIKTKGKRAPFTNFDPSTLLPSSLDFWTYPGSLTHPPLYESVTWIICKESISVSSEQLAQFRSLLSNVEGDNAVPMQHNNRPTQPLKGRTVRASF
Carbonic anhydrase 12, sequence (O43570 whole entry): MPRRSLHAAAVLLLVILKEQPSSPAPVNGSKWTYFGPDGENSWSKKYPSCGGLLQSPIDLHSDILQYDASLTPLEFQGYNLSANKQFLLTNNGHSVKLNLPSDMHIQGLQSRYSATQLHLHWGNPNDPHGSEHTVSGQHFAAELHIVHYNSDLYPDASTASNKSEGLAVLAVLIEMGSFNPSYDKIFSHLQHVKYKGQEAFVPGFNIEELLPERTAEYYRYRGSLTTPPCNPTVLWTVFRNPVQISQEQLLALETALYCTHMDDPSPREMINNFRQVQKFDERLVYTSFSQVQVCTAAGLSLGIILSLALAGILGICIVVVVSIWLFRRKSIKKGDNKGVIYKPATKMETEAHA

Ki [2] [nM]	Ki [8] [nM]	Ki [9] [nM]	Ki [11] [nM]	Ki [12] [nM]	Compound	Activity [1]	Activity [3] [g]	Activity [4] [g]	Activity [5] [g]	Activity [6] [g]	Activity [7] [g]	Activity [10]	Activity [15]	Activity [24] [g]	Activity [26]	other results
8650	43.7	43.3	90.2	68.4	NS(=O)(=O)c1ccc(CCNC(=O)Cc2ccccc2Nc2c(Cl)cccc2Cl)cc1	Active	52.5	56.7	20.6	14.7	66.3	Non-Toxic	Active			Activity [13]: Active; Activity [14]: inactive; Activity [16]: 39 g
					CC(C(=O)O)c1cccc(C(=O)c2ccccc2)c1 (centres undefined)											Activity [17]: Active; Activity [18]: Active
6860	27.3	62.5	94.4	64.9	CC1=C(CC(=O)NCCc2ccc(S(N)(=O)=O)cc2)c2cc(F)ccc2/C1=C/c1ccc([S+](C)[O-])cc1 (centres undefined)	Active					64.2	Non-Toxic		55	Dose-dependent effect	Activity [19]: 8.6 g; Activity [20]: 22.3 g; Activity [21]: 55 g; Activity [22]: 62.5 g; Activity [23]: Dose-dependent effect; Activity [25]: inactive
3010	6.5	39.3	54	8.1	CC(C(=O)NCCc1ccc(S(N)(=O)=O)cc1)c1cccc(C(=O)c2ccccc2)c1 (racemic)	Active	50	53.3	36.8	28.6		Non-Toxic	Active	51.7	Dose-dependent effect	Activity [27]: Active; Activity [28]: 56.7 g; Ratio Ki [29]: 1.86; Activity [30]: Active; Activity [31]: 50 g; Activity [32]: Active
